Activity calls are given as the source filed them. The calls are words filed in the database; no cut-off is given here.
Key:
[1] = test system: T1, Discoidin domain-containing receptor 2 (Homo sapiens), Q16832 [I638F]; assay: Inhibition of DDR2 I638F mutant in human NCI-H2286 cells assessed as decrease in ERK phosphorylation at […] after 2 hrs by Western blot analysis; type: cell-based
T1 sequence (whole entry): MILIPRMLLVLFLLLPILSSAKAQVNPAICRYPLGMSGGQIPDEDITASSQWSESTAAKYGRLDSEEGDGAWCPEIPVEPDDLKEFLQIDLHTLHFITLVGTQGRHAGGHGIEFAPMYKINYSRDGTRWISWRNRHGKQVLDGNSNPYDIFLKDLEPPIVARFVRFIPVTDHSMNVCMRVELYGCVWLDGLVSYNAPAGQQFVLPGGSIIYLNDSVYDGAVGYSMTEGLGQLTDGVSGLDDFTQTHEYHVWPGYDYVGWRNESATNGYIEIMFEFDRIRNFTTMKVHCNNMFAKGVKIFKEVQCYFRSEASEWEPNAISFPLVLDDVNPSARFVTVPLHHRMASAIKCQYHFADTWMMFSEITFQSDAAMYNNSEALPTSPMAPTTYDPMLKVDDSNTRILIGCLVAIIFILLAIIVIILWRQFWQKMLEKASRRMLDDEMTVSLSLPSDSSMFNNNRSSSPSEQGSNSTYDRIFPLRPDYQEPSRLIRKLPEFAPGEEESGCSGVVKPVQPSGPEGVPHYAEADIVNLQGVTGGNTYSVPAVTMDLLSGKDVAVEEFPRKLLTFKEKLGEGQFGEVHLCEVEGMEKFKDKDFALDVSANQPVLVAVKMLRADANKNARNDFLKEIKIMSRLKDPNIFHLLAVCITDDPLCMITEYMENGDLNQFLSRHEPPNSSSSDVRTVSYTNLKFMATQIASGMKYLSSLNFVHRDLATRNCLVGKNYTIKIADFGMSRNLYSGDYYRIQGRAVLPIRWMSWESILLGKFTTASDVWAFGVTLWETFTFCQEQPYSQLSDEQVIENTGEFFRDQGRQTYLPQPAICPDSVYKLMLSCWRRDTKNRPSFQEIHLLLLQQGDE
Summary of the method: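 NCI-H2286 cells exposed to compound for 2 h at 37 °C and lysed in SDS sample buffer. Lysates run on 10% SDS-PAGE and blotted to nitrocellulose. Membranes probed for phospho- and total DDR2, ERK and Akt, with GAPDH as loading control, and detected by HRP secondary antibody and enhanced chemiluminescence.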

[2] = biological target: Cyclin-dependent kinase 1 (Homo sapiens) (UniProt P06493); assay: Inhibition of CDK1 (unknown origin) at 10 nM relative to control
[3] = biological target: Angiopoietin-1 receptor (Homo sapiens) (UniProt Q02763); assay: Inhibition of Tie-2 (unknown origin) at 100 nM relative to control
Summary of the method: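 ELISA with purified recombinant kinase on plates precoated with poly(Glu,Tyr) 4:1 at 20 µg/mL. ATP 10 µM in HEPES pH 7.4 buffer with MgCl2, MnCl2, Na3VO4 and DTT. Run 60 min at 37 °C. Detected with anti-phosphotyrosine PY99, HRP secondary antibody and o-phenylenediamine, read at 490 nm. Inhibition % = [1 − A490/A490 control]×100. 1% DMSO as negative control.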

[4] = biological target: Receptor tyrosine-protein kinase erbB-2 (Homo sapiens) (UniProt P04626); assay: Inhibition of ErbB2 (unknown origin) at 10 nM relative to control
Summary of the method: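 Purified recombinant kinase domains run in ELISA on precoated poly(Glu,Tyr) 4:1 (20 µg/mL) with 10 µM ATP in 50 mM HEPES pH 7.4, 50 mM MgCl2, 0.5 mM MnCl2, 0.2 mM Na3VO4, 1 mM DTT; 1% DMSO control; 60 min at 37 °C. Phosphotyrosine read by PY99 antibody, HRP anti-mouse IgG, OPD/H2O2 at 490 nm; inhibition = [1−A490/A490control]×100%; two separate experiments.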

Chain of Angiopoietin-1 receptor (Homo sapiens) (Q02763 whole entry): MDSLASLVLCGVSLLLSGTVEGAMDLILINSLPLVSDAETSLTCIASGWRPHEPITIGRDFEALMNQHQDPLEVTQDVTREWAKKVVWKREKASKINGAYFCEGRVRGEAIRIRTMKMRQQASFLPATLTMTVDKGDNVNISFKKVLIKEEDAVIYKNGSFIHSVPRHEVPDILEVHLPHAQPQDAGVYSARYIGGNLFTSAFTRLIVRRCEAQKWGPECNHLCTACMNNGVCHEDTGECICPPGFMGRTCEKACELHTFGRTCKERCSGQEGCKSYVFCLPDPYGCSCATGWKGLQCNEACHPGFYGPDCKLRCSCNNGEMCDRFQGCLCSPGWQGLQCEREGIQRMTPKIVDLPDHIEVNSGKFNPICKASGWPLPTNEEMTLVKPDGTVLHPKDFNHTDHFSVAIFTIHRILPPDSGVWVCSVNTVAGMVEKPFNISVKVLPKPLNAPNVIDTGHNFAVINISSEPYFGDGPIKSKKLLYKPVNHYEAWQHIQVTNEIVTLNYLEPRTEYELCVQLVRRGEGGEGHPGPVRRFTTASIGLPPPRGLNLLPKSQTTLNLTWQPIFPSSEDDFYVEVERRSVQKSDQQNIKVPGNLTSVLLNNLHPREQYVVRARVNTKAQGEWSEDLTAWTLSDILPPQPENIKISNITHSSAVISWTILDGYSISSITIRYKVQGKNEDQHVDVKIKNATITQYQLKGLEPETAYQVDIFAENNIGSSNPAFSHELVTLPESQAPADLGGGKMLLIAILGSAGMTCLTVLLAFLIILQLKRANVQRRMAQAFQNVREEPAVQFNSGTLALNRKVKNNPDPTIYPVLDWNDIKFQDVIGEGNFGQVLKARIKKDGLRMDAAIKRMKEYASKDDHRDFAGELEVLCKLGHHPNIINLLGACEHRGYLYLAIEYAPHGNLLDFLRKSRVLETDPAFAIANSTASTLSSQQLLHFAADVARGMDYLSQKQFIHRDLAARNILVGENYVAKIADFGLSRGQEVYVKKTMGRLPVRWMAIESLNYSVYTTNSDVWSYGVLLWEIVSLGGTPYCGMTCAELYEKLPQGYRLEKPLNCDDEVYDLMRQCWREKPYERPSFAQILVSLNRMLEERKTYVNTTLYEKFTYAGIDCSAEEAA
Chain of Cyclin-dependent kinase 1 (Homo sapiens) (P06493 whole entry, looked up): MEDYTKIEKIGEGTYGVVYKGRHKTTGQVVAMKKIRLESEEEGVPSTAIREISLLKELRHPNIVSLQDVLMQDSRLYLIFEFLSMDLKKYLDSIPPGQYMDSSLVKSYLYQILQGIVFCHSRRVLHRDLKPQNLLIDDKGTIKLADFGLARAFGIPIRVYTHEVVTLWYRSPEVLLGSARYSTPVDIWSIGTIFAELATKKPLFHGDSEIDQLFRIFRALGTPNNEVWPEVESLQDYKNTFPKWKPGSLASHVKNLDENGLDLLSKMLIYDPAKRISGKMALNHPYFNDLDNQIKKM
Chain of Receptor tyrosine-protein kinase erbB-2 (Homo sapiens) (P04626 whole entry, the tested form may be a part): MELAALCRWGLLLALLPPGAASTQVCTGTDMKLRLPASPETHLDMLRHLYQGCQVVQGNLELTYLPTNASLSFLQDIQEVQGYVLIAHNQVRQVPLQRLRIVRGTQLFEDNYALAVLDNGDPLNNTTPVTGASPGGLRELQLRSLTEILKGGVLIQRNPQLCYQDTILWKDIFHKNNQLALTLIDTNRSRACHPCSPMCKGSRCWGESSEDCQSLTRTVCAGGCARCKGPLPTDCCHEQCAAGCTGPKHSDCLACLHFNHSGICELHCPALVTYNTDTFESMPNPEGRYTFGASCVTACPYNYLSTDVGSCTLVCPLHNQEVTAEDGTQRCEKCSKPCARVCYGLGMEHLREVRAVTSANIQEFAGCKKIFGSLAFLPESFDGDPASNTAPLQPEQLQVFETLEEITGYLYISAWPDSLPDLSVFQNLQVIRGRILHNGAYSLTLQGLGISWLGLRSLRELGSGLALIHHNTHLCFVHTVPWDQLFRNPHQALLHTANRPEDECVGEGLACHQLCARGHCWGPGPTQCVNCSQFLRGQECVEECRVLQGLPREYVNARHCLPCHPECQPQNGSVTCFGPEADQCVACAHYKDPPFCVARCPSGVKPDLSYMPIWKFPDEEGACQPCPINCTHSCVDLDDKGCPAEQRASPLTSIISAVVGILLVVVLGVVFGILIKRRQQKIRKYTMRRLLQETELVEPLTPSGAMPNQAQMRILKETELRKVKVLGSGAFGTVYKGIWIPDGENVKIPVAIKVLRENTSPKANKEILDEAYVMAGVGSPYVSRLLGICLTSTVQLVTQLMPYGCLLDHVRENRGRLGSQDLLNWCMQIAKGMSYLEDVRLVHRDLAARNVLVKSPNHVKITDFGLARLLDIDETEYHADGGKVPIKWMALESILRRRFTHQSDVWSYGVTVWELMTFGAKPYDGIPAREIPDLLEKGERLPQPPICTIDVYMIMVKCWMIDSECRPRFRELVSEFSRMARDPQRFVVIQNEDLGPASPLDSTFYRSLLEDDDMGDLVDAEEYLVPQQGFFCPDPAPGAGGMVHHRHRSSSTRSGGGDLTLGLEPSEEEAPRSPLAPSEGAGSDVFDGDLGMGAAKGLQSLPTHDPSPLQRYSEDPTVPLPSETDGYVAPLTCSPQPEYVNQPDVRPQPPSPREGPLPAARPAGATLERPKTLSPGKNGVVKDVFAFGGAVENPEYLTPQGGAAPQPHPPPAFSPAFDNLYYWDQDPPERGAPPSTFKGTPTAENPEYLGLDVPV

`Cc1ccc(C(=O)Nc2cccc(C(F)(F)F)c2)cc1-c1ccc2c(-c3cnn(C4CC4)c3)n[nH]c2c1` was tested, and the inhibition [1] was “Active”, the inhibition [2] was -0.1% and the inhibition [3] was 36.4%. The inhibition [4] was 8.2%.

Reference: ChEMBL document CHEMBL4411287, “Discovery and optimization of a series of 3-substituted indazole derivatives as multi-target kinase inhibitors for the treatment of lung squamous cell carcinoma” (Eur J Med Chem, 2019)
